According to ChEMBL document CHEMBL4346690, “Structure-activity relationship studies of (E)-3,4-dihydroxystyryl alkyl sulfones as novel neuroprotective agents based on improved antioxidant, anti-inflammatory activities and BBB permeability” (Eur J Med Chem, 2019):
One block for each compound: values may come before it. Calls of active or inactive are those of the source. The calls are words filed in the database; no cut-off is given here.

Key:
[1] = Cytotoxicity against […] BV2 cells assessed as cell viability at 0.625 to 40 uM after 24 hrs by MTS assay; assay type: cell-based; conditions: read-out: Activity
Method in brief: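 Viability of BV2 cells read by MTS under the NO-assay conditions: 3 h compound (0.625–40 µM) pretreatment followed by LPS 100 ng mL−1 for 24 h.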

PC-12 [2] = assay: Neuroprotection against H2O2-induced cell death in rat PC12 cells assessed as increase in cell viability at 5 uM preincubated for 3 hrs followed by H2O2 addition and measured after 3 hrs by MTS assay relative to CAPE; assay type: functional
Method in brief: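 PC12 cells plated at 2 × 10^5 cells/mL for 1 day, pretreated with compound (2.5, 5, 10 µM) for 3 h, then H2O2 added (final 400 µM) for 3 h. Viability read by MTS at 490 nm, untreated cells = 100%. Mean ± SD, n = 3.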

[3] = Antioxidant activity assessed as DPPH radical scavenging activity after 1 hr by […]; assay type: functional
Method in brief: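 DPPH (0.2 mM) in ethanol mixed with sample, kept 1 h at room temperature, absorbance read at 517 nm. Scavenging % = [1−(Ac−Ab)/A0]×100, where Ab is the sample in ethanol without DPPH and A0 is the ethanol+DPPH control. EC50 reported; vitamin C used as reference antioxidant; mean ± SD, n = 3.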

PC-12 [4] = assay: Neuroprotection activity in rat PC12 cells assessed as reduction in 6-OHDA-induced cell damages at 10 uM preincubated for 3 hrs followed by H2O2 addition and measured after 24 hrs by MTT assay relative to control; assay type: functional, cell-based; conditions: in the assay text read “6-OHDA addition” for “H2O2 addition”
Method in brief: (§1)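 PC12 cells plated at 2 × 10^5 cells mL−1 for 1 day, pretreated 3 h with compounds at 2.5, 5 or 10 µM, then 6-OHDA (final 250 µM) added for 24 h. Viability by MTT, absorbance 570 nm; untreated cells = 100%; mean ± SD, n = 3.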

PC-12 [5] = assay: Neuroprotection activity in rat PC12 cells assessed as reduction in 6-OHDA-induced cell damages at 2.5 uM preincubated for 3 hrs followed by H2O2 addition and measured after 24 hrs by MTT assay relative to control; assay type: functional, cell-based; conditions: in the assay text read “6-OHDA addition” for “H2O2 addition”; method in brief: as §1
[6] = Cytotoxicity against rat PC12 cells assessed as cell viability at 100 uM after 24 hrs by MTT assay; assay type: cell-based, PC-12; conditions: read-out: Activity
Method in brief: (§2)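 Cells kept in high-glucose DMEM with 10% FBS and 1% PS at 37 °C, 5% CO2. Plated 1 day, then compounds for 24 h; viability by MTT at 100 µM as ODtreated/ODcontrol × 100%, untreated = 100%. Mean ± SD, n = 3.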

[7] = Anti-neuroinflammatory activity in […] BV2 cells assessed as reduction in LPS-induced NO production preincubated for 3 hrs followed by LPS stimulation for 24 hrs by Griess assay; assay type: functional, cell-based; conditions: BV-2
Method in brief: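 BV2 microglia seeded 3 × 10^5 cells mL−1 for 1 day; compounds in medium added for 3 h, then LPS (final 100 ng mL−1) for a further 24 h. Supernatant mixed with Griess reagent, absorbance at 540 nm. Inhibition % from NO release of LPS-only, unstimulated and compound+LPS wells; IC50 reported; mean ± SD, n = 3.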

PC-12 [8] = assay: Neuroprotection activity in rat PC12 cells assessed as reduction in H2O2-induced cell death preincubated for 3 hrs followed by H2O2 addition and measured after 3 hrs by MTS assay; assay type: functional, cell-based
Method in brief: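 PC12 cells plated at 2 × 10^5 cells mL−1 for 1 day, pretreated 3 h with compounds, then H2O2 (final 400 µM) for 3 h. Viability by MTS at 490 nm relative to untreated cells (100%); single-concentration tests at 2.5, 5, 10 µM and IC50 values; mean ± SD, n = 3.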

[9] = Cytotoxicity against […] BV2 cells assessed as cell viability at 100 uM after 24 hrs by MTT assay; assay type: cell-based; conditions: read-out: Activity; method in brief: as §2

Structure (SMILES): C=CCCCCCS(=O)(=O)/C=C/c1ccc(O)c(O)c1
viability at 24 h, up to 40 µM [1]: > 90%
Activity (PC-12 [2]): 30%
EC50 [3]: 7.1 µM
Activity (PC-12 [4]): Active
Activity (PC-12 [5]): Active
viability at 24 h, 100 µM [6]: 67.5%
IC50 [7]: 11.2 µM
IC50 (PC-12 [8]): 1620 nM
viability at 24 h, 100 µM [9]: 58.9%

Structure (SMILES): O=S(=O)(/C=C/c1ccc(O)c(O)c1)CC1CCC1
viability at 24 h, up to 40 µM [1]: > 90%
EC50 [3]: 8.8 µM
Activity (PC-12 [4]): Active
viability at 24 h, 100 µM [6]: 80.2%
IC50 [7]: 20.8 µM
IC50 (PC-12 [8]): 4810 nM
viability at 24 h, 100 µM [9]: 83.8%

Structure (SMILES): CC(C)(C)OC(=O)N1CCCC1CS(=O)(=O)/C=C/c1ccc(O)c(O)c1 (stereo unspecified)
viability at 24 h, up to 40 µM [1]: > 90%
EC50 [3]: 7.1 µM
Activity (PC-12 [4]): inactive
viability at 24 h, 100 µM [6]: 52.5%
IC50 [7]: 7 µM
IC50 (PC-12 [8]): 7200 nM
viability at 24 h, 100 µM [9]: 68.7%

Structure (SMILES): O=S(=O)(/C=C/c1ccc(O)c(O)c1)CC1CCCCC1
viability at 24 h, up to 40 µM [1]: > 90%
Activity (PC-12 [2]): 30%
EC50 [3]: 7.5 µM
Activity (PC-12 [4]): Active
Activity (PC-12 [5]): Active
viability at 24 h, 100 µM [6]: 87%
IC50 [7]: 6.7 µM
IC50 (PC-12 [8]): 1850 nM
viability at 24 h, 100 µM [9]: 74.7%

Structure (SMILES): CCCCCCS(=O)(=O)/C=C/c1ccc(O)c(O)c1
viability at 24 h, up to 40 µM [1]: > 90%
Activity (PC-12 [2]): 30%
EC50 [3]: 7.3 µM
Activity (PC-12 [4]): Active
Activity (PC-12 [5]): Active
viability at 24 h, 100 µM [6]: 63.7%
IC50 [7]: 3.8 µM
IC50 (PC-12 [8]): 1300 nM
viability at 24 h, 100 µM [9]: 56.2%

Structure (SMILES): O=S(=O)(/C=C/c1ccc(O)c(O)c1)CCCC1CCCCC1
viability at 24 h, up to 40 µM [1]: > 90%
Activity (PC-12 [2]): 30%
EC50 [3]: 7.9 µM
Activity (PC-12 [4]): Active
Activity (PC-12 [5]): Active
viability at 24 h, 100 µM [6]: 91.3%
IC50 [7]: 9.2 µM
IC50 (PC-12 [8]): 1000 nM
viability at 24 h, 100 µM [9]: 77.7%

Structure (SMILES): O=S(=O)(/C=C/c1ccc(O)c(O)c1)CC1CCCN1 (stereo unspecified)
viability at 24 h, up to 40 µM [1]: > 90%
EC50 [3]: 13.8 µM
viability at 24 h, 100 µM [6]: 55.9%
IC50 [7]: 103 µM
viability at 24 h, 100 µM [9]: 76.4%

Structure (SMILES): O=S(=O)(/C=C/c1ccc(O)c(O)c1)CC1CCCCO1 (stereo unspecified)
viability at 24 h, up to 40 µM [1]: > 90%
EC50 [3]: 10.8 µM
Activity (PC-12 [4]): Active
viability at 24 h, 100 µM [6]: 88.3%
IC50 [7]: 6.9 µM
IC50 (PC-12 [8]): 3340 nM
viability at 24 h, 100 µM [9]: 78.8%

Structure (SMILES): C=CCCCCCCS(=O)(=O)/C=C/c1ccc(O)c(O)c1
viability at 24 h, up to 40 µM [1]: > 90%
Activity (PC-12 [2]): 30%
EC50 [3]: 6.4 µM
Activity (PC-12 [4]): Active
Activity (PC-12 [5]): Active
viability at 24 h, 100 µM [6]: 66.9%
IC50 [7]: 8.7 µM
IC50 (PC-12 [8]): 1350 nM
viability at 24 h, 100 µM [9]: 73.4%

The next lines start with results.

EC50 [3]: 6.7 µM
IC50 [7]: 12.2 µM
Structure (SMILES): O=S(=O)(/C=C/c1ccc(O)c(O)c1)CCCCCCCCO
viability at 24 h, up to 40 µM [1]: > 90%
Activity (PC-12 [4]): Active
Activity (PC-12 [5]): Active
viability at 24 h, 100 µM [6]: 87.3%
IC50 (PC-12 [8]): 7910 nM
viability at 24 h, 100 µM [9]: 49.5%

EC50 [3]: 11.4 µM
IC50 [7]: 6.9 µM
Structure (SMILES): CCCCCCCCCCCS(=O)(=O)/C=C/c1ccc(O)c(O)c1
viability at 24 h, up to 40 µM [1]: > 90%
Activity (PC-12 [4]): Active
Activity (PC-12 [5]): Active
viability at 24 h, 100 µM [6]: 52.1%
IC50 (PC-12 [8]): 2340 nM
viability at 24 h, 100 µM [9]: 23.2%

EC50 [3]: 6.8 µM
IC50 [7]: 7.3 µM
Structure (SMILES): CCCCCCCCCCS(=O)(=O)/C=C/c1ccc(O)c(O)c1
viability at 24 h, up to 40 µM [1]: > 90%
Activity (PC-12 [4]): Active
Activity (PC-12 [5]): Active
viability at 24 h, 100 µM [6]: 59.7%
IC50 (PC-12 [8]): 2210 nM
viability at 24 h, 100 µM [9]: 34.1%

EC50 [3]: 7.5 µM
IC50 [7]: 11 µM
Structure (SMILES): O=S(=O)(/C=C/c1ccc(O)c(O)c1)CCCCCCCCCO
viability at 24 h, up to 40 µM [1]: > 90%
Activity (PC-12 [4]): Active
Activity (PC-12 [5]): Active
viability at 24 h, 100 µM [6]: 95.2%
IC50 (PC-12 [8]): 7910 nM
viability at 24 h, 100 µM [9]: 54.4%

EC50 [3]: 7.7 µM
IC50 [7]: 7.4 µM
Structure (SMILES): CCCCCCCCCS(=O)(=O)/C=C/c1ccc(O)c(O)c1
viability at 24 h, up to 40 µM [1]: > 90%
Activity (PC-12 [4]): Active
Activity (PC-12 [5]): Active
viability at 24 h, 100 µM [6]: 70.6%
IC50 (PC-12 [8]): 1930 nM
viability at 24 h, 100 µM [9]: 66.6%
